For assay [1], the target named is litchi lectin. Put plainly: tryptophan fluorescence quenching. The assay is classed as binding, Litchi chinensis. As to conditions: free lectin; 150 mM NaCl, 10 mM CaCl2, pH 7.5, 298 K; n = 0.9. The essentials: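 Steady-state fluorescence emission spectra of dilute lectin solutions (10−4−10−6 M) recorded at 298 K in 1 cm path-length quartz cells on a fluorescence spectrophotometer. UV–vis absorption spectra were taken under the same conditions.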

In assay [2] the target is litchi lectin (Litchi chinensis seed lectin) (Litchi chinensis). In words: native gel or EMSA.

Consider `OC[C@H]1O[C@H](O[C@H]2[C@H](O)[C@@H](O)C(O)O[C@@H]2CO)[C@H](O)[C@@H](O)[C@@H]1O` (some centres unmarked) [maltose], for which the “Ka/ (10^4) (M^-1)” value in assay [1] was 4.9 (±0.2)×10^4.
What is called stoichiometry N is a count of units in the complex or per binding partner. “litchi lectin (Litchi chinensis seed lectin) (natural protein)” gave a stoichiometry N in assay [2] of 2.

The values above are taken from article PMC5689159 (Biochemistry and Biophysics Reports, 2016).
